Assay results reported in ChEMBL document CHEMBL4673284, “Syntheses and anti-HIV and human cluster of differentiation 4 (CD4) down-modulating potencies of pyridine-fused cyclotriazadisulfonamide (CADA) compounds” (Bioorg Med Chem, 2020).

Assays:
MT4 = test: Cytotoxicity against human MT-4 cells assessed as inhibition of cell viability incubated for 48 hrs by MTS/PES assay; type: cell-based; settings: mt4, 48 h
Outline: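 Cytotoxicity: 10^4 MT-4 cells/well in DMEM with 10% FBS and 10 mM HEPES were exposed to compounds 48 h at 37 °C. CC50 was derived from the drop in viability measured by MTS/PES.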

[1] = tested on: Human immunodeficiency virus 1; test: Antiviral activity against HIV-1 NL4-3 infected in human MT-4 cells assessed as inhibition of viral replication by measuring inhibition of cell viability preincubated with cells for 15 mins followed by viral infection and measured after 4 days by MTS/PES assay; type: functional, organism-based; settings: Human immunodeficiency virus 1, NL4-3, MT4
Outline: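 HIV-1 NL4.3 (30 pg/well) was then added at 37 °C. After 4 days, viability was read by MTS/PES (absorbance 490 and 700 nm) and the IC50 for viral replication was calculated. Mean ± SD, n = 2 or 3.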

[2] = Kinetic solubility of the compound in aqueous PBS buffer at H 7.4/2.5% DMSO incubated for 1 hr by nephelometry; type: physicochemical; settings: aqueous PBS buffer with 2.5% DMSO, pH 7.4, read-out: Kinetic_solubility
Outline: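 Compound from a 20 mM DMSO stock was diluted into PBS pH 7.4 at a constant 2.5% DMSO, then two-fold serially diluted in quadruplicate, with extra intermediate concentrations. Plates were shaken 2 min, held 1 h at 37 °C and shaken 3 min before nephelometry. Blank-subtracted scattering onset defined kinetic solubility.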

[3] = target: T-cell surface glycoprotein CD4 (Homo sapiens, UniProt P01730); test: Binding affinity to signal peptide of human CD4-YFP expressed in CHO-K1 cells assessed down-modulation of CD4 surface expression incubated for 24 hrs by flow cytometry; type: cell-based
Outline: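 CHO cells stably expressing human CD4 C-terminally fused to YFP were exposed 24 h at 37 °C to 1:5 serial dilutions, washed, fixed in 1% formaldehyde and analysed by flow cytometry (488 nm laser). YFP MFI, minus non-transfected background, was expressed as % of untreated controls. IC50 is the concentration giving 50% down-modulation. Mean ± SD, n = 3.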

[4] = Thermodynamic solubility of the compound in aqueous PBS buffer at pH 7.4 incubated for 72 hrs by shake flask method based UV-Vis absorption spectroscopy; type: physicochemical; settings: read-out: Therm_solubility
Outline: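 Shake-flask method: 3–5 mg compound in 5 mL PBS pH 7.4 was agitated 72 h, with excess solid checked at 24 and 48 h. The solution was then filtered and the filtrate quantified by UV-Vis standard addition with Beer–Lambert. ε came from five-concentration methanol calibrations at λmax, fitted by linear least squares.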

[5] = tested on: CD4 (surface expression down-modulation); test: Therapeutic index, ratio of CC50 for human MT-4 cells to IC50 for human CD4-YFP expressed in CHO-K1 cells assessed down-modulation of CD4 surface expression incubated for 24 hrs by flow cytometry; type: toxicity, cell-based; settings: read-out: Ratio CC50/IC50

| SMILES | solubility kinetic at 1 h [2] [µM] | IC50 [3] [nM] | solubility thermodynamic at 72 h [4] [µM] | CC50 (MT4) [µM] | IC50 [1] [nM] | selectivity ratio at 24 h [5] |
| --- | --- | --- | --- | --- | --- | --- |
| C=C1CN(S(=O)(=O)c2ccc(C)cc2)CCc2cc(-c3ccccc3)cc(n2)CCN(S(=O)(=O)c2ccc(C)cc2)C1.Cl | 61 | 740 | – | > 100 | 2470 | – |
| C=C1CN(S(=O)(=O)c2ccc(C)cc2)CCc2cc(C)cc(n2)CCN(S(=O)(=O)c2ccc(C)cc2)C1 | – | 1670 | – | > 100 | > 50000 | – |
| Br.C=C1CN(S(=O)(=O)c2ccc(C)cc2)CCc2cc(O)cc(n2)CCN(S(=O)(=O)c2ccc(C)cc2)C1 | – | 9300 | 27 | > 100 | > 50000 | – |
| C=C1CN(S(=O)(=O)c2ccc(C)cc2)CCc2cc(C(C)(C)C)cc(n2)CCN(S(=O)(=O)c2ccc(C)cc2)C1.Cl | – | 950 | 20 | > 100 | 2700 | – |
| C=C1CN(S(=O)(=O)c2ccc(C)cc2)CCc2cc(CCC)cc(n2)CCN(S(=O)(=O)c2ccc(C)cc2)C1.Cl | – | 830 | 18 | > 100 | 2810 | – |
| C=C1CN(S(=O)(=O)c2ccc(C)cc2)CCc2cc(CC)cc(n2)CCN(S(=O)(=O)c2ccc(C)cc2)C1 | – | 860 | – | > 100 | 3400 | – |
| C=C1CN(S(=O)(=O)c2ccc(C)cc2)CCc2cc(OC)cc(n2)CCN(S(=O)(=O)c2ccc(C)cc2)C1.Cl | 64 | 1880 | 28 | > 100 | 12600 | – |
| C=C1CN(S(=O)(=O)c2ccc(C)cc2)CCc2cccc(n2)CCN(S(=O)(=O)c2ccc(C)cc2)C1 | – | 2810 | – | > 100 | > 50000 | – |
| C=C1CN(S(=O)(=O)c2ccc(C)cc2)CCc2cc(OCC)cc(n2)CCN(S(=O)(=O)c2ccc(C)cc2)C1.Cl | 54 | 1500 | – | > 100 | 10400 | – |
| C=C1CN(S(=O)(=O)c2ccc(C)cc2)CCc2cc(CC(C)C)cc(n2)CCN(S(=O)(=O)c2ccc(C)cc2)C1.Cl | – | 660 | 29 | 87.9 | 2300 | > 100 |

Compounds with a lower IC50 [3], results first:

| solubility kinetic at 1 h [2] [µM] | IC50 [3] [nM] | solubility thermodynamic at 72 h [4] [µM] | SMILES | CC50 (MT4) [µM] | IC50 [1] [nM] | selectivity ratio at 24 h [5] |
| --- | --- | --- | --- | --- | --- | --- |
| 43 | 330 | 11 | C=C1CN(S(=O)(=O)c2ccc(C)cc2)CCCN(Cc2ccccc2)CCCN(S(=O)(=O)c2ccc(C)cc2)C1.Cl [CYCLOTRIAZADISULFONAMIDE HYDROCHLORIDE] | > 100 | 1680 | – |
| 65 | 130 | – | C=C1CN(S(=O)(=O)c2ccc(C)cc2)CCc2cc(OCC3CCCCC3)cc(n2)CCN(S(=O)(=O)c2ccc(C)cc2)C1.Cl | > 100 | 930 | – |
| – | 420 | – | C=C1CN(S(=O)(=O)c2ccc(C)cc2)CCc2cc(OCc3ccccc3)cc(n2)CCN(S(=O)(=O)c2ccc(C)cc2)C1 | > 100 | 2180 | – |
| – | 220 | – | C=C1CN(S(=O)(=O)c2ccc(N(C)C)cc2)CCc2cc(CC)cc(n2)CCN(S(=O)(=O)c2ccc(N(C)C)cc2)C1 | > 100 | 1100 | – |
| – | 540 | – | C=C1CN(S(=O)(=O)c2ccc(C)cc2)CCc2cc(CCCC)cc(n2)CCN(S(=O)(=O)c2ccc(C)cc2)C1 | 65.8 | 2410 | > 100 |
